# Bioassay records from PubChem.
# PP1 counter: PP1-alpha (human) inhibition in PP5 counter-screen; P62136; purified PP1alpha, OMFP fluorescence; inhibition, % at 6.7 µM; 320,000 compounds, 0.9% hits;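 active = inhibition above the mean inhibition of all tested compounds plus 3 SD, computed separately for each screening campaign, cut at about 15% in these data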
# Rpn11 block: Rpn11 (human) deubiquitinase inhibition | human 26S proteasome, Ub4-pepOG fluorescence polarization; 20S core pre-blocked with epoxomicin | AID 588493 | inhibition, % at 20 µM | 360,000 compounds, 0.59% hits | O00487;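 active = inhibition at 20 µM, scaled to each plate's controls, above about 33%, limit read from the data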
# HNF4A DNA FP: change in binding of human HNF4 alpha to DNA. P41235. HNF4a-FITC DNA binding, fluorescence polarization, 1 h. activity change, % at 10 µM. 360,000 compounds, 0.3% hits. AID 1224865; in the data active = activity change above about 30%, passing the limit was not always enough
# NadD inh: blocks S. aureus nicotinate mononucleotide adenylyltransferase | purified NadD enzyme, colorimetric absorbance read-out | inhibition, % at 20 µM | 360,000 compounds, 0.78% hits | AID 602399; in the data active = inhibition above about 26%
# TPT1 inhibitor: C. albicans TPT1 enzyme inhibition; recombinant caTPT1, FP RNA substrate dephosphorylation; inhibition, % at 5 µM; 300,000 compounds, 0.81% hits;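 active = inhibition above the mean of all tested compounds plus 3 SD, set per screening campaign, cut at about 24% in these data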;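 note: plate controls were DMSO alone for no effect and ferristatin control at 100 nM for full effect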
# CSN inh: CSN deneddylation inhibition; Q92905; Purified CSN, SCF-Nedd8-OG deneddylation, fluorescence polarization; AID 651999; 360,000 compounds, 0.38% hits; inhibition, % at 12.5 µM;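 active = pattern-corrected inhibition above about 35%, with an unprinted fluorescence ratio check between 0.5 and 1.5, limit read from the data, passing the limit was not always enough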;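 note: 0% = enzyme with substrate and 100% = substrate without enzyme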
#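 Schedule: reaction 90 min, room temperature / Assay system: HEK293T-derived human Csn5 enzyme / Input: Csn5 at 0.24 nM final / Measure: inhibition of Csn5 cleavage, % / Control set: substrate-only high control, full reaction low control / Technique: fluorescence polarization of the substrate / Buffer or medium: Tris/NaCl/DTT buffer, pH 7.5 / Reagent: SCFSkp2-Nedd8OG substrate at 10 nM final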
# TPT1 inh confirm: confirmation of Candida albicans TPT1 inhibitors. shares compounds with TPT1 inhibitor. recombinant caTPT1, fluorescence polarization, RNase T1 coupled. inhibition, % at 5 µM. 2,400 compounds, 74% hits. AID 2149;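 active = inhibition above the primary screen limit, the mean inhibition of all tested compounds plus 3 SD, cut at about 25% in these data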
# RNase T1 counter: RNase T1 inhibition in TPT1 counter-screen; shares compounds with TPT1 inhibitor; AID 2153; RNase T1 cleavage, fluorescence polarization, 1536-well; 2,400 compounds, 83% hits; inhibition, % at 5 µM;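 active = inhibition above the solvent-only control well mean plus 3 SD, limit set per screening run, cut at about 23% in these data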;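 note: plate controls were DMSO wells with enzyme for no effect and wells without RNase T1 for full effect; inhibitors block cleavage so intact labeled substrate keeps polarization high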
# CSN5 deneddyl: Csn5 (human) deneddylation inhibition, single-concentration validation; shares compounds with CSN inh; Csn5 deneddylation of SCF-Nedd8OG, fluorescence polarization, 90 min; inhibition, % at 16.6 µM; 540 compounds, 62% hits; in the data active = inhibition above about 50%;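 note: 0% = DMSO with enzyme and 100% = no enzyme wells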
# MMP-2 counter: blocks human MMP-2 in a CSN deneddylation counter-screen; shares compounds with CSN inh; AID 720655; recombinant MMP-2, FRET substrate fluorescence, 60 min; 540 compounds, 33% hits; inhibition, % at 16.6 µM;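 active = corrected plate-normalized z-score of 5 or more, or -5 or less, or inhibition of 15% or more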;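 note: plate controls were DMSO wells with enzyme for no effect and buffer wells lacking MMP-2 for full effect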
# Target sequence (P08253 whole entry, looked up): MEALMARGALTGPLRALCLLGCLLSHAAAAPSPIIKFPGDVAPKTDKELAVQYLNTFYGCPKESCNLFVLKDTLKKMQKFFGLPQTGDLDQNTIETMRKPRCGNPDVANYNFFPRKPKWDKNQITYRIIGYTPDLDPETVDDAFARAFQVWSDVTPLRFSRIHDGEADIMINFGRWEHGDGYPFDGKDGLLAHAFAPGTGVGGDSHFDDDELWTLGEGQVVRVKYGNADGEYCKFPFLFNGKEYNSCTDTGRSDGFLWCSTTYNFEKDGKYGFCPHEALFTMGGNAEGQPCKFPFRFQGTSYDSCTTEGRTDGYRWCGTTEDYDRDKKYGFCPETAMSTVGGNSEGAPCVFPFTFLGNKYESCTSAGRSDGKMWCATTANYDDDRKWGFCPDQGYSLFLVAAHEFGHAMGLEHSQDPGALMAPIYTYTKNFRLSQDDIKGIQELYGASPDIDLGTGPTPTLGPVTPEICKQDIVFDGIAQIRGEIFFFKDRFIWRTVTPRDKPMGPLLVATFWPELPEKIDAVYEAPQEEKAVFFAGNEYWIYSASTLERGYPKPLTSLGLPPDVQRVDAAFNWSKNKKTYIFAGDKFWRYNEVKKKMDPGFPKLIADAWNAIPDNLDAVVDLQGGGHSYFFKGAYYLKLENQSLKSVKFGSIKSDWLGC
# Thrombin counter: blocks bovine thrombin in a CSN deneddylation counter-screen. shares compounds with CSN inh. bovine thrombin cleavage of Ub4-pepOG, fluorescence polarization. inhibition, % at 16.6 µM. 540 compounds, 49% hits. AID 720656;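 active = inhibition at or above a set limit, with a fluorescence interference ratio between 0.5 and a set maximum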
# Starred values were filed as active, the others as inactive; . = not tested or not shown. An excerpt weighted towards active compounds, which were near 2.7% of everything screened.
SMILES,PP1 counter,Rpn11 block,HNF4A DNA FP,NadD inh,TPT1 inhibitor,CSN inh,TPT1 inh confirm,RNase T1 counter,CSN5 deneddyl,MMP-2 counter,Thrombin counter
COc1cc(/C=C2\SC(=S)N(NC(=O)c3ccc(O)cc3)C2=O)ccc1O,2,.,50*,-2,35*,50*,39*,52*,53*,2,65*
COc1cccc(-c2cnc3c(NC(C)=O)cc(-c4ccc(C(=O)N5CCOCC5)cc4)cn23)c1,.,8,9,-1,.,2,.,.,.,.,.
Cc1ccc(C(=O)CCC(=O)N(C)CC(=O)Nc2ccccc2Br)cc1,-2,-1,-3,1,-4,-3,.,.,.,.,.
CCOC(=O)C1CCCN(C2=NC(=O)/C(=C/c3ccc(N(C)C)cc3)S2)C1 (centres undefined),3,.,139,4,128*,114*,130*,126*,171*,14,12
COc1ccc(Nc2ccnc3ccccc23)cc1,1,0,-1,-5,-4,-4,.,.,.,.,.
N#C/C(=C/c1ccc(N2CCCCCC2)o1)c1ccc(Cl)cc1,-1,.,110,11,158*,78*,187*,172*,188*,-34*,58*
C[C@H]1CN([C@@H](C)CO)C(=O)CCCn2nncc2CO[C@@H]1CN(C)Cc1ccccc1,.,-5,3,-6,.,22,.,.,.,.,.
O=C(c1cccc(NS(=O)(=O)c2ccc(F)c(F)c2)c1)N1CCCCC1,.,-10,-2,-4,.,-2,.,.,.,.,.
O=[N+]([O-])c1cccc(S(=O)(=O)Nc2cccc(-c3ccc(N4CCCC4)nn3)c2)c1,.,-7,-1,20,.,-3,.,.,.,.,.
CN(C)c1ccc(/C=C2\CCC/C(=C\c3ccccc3)C2=O)cc1,2,.,106,1,104*,73*,111*,109*,91*,-9,36*
CCCCNC(=O)C1(C)CCN1C(=O)c1cncc(Br)c1 (centres undefined),.,0,2,1,.,6,.,.,.,.,.
CCOc1ccccc1N1Cc2ccccc2C1,11,4,-1,30,8,4,.,.,.,.,.
O=C(NCCc1ccc(Cl)cc1Cl)C1=CC=CN2CCS(=O)(=O)N=C12,-2,-2,2,-2,.,-5,.,.,.,.,.
COc1cc(/C=C2/SC(=S)N(CC3CCCO3)C2=O)ccc1O (centres undefined),4,.,41*,-1,39*,58*,41*,51*,65*,-4,75*
CCOc1ccc(NC(=O)/C(C#N)=C/c2ccc(N3CCCC3)c(C)c2)cc1,3,.,74,7,83*,46*,83*,89*,99*,0,25*
CC(=O)NCCN=C(C)c1sc2ccccc2c1O,5,-2,-3,2,1,0,.,.,.,.,.
CN(C)c1ccc(/C=C/C(=O)c2cc(Cl)ccc2O)cc1,1,.,75*,-8,40*,71*,50*,60*,68*,-18,42*
O=C(N/N=C/c1ccc(OCc2ccc(F)cc2)cc1)c1ccccc1,-3,-8,-1,1,4,1,.,.,.,.,.
